Test results as given in ChEMBL document CHEMBL5724801, “EUbOPEN Chemogenomics Library - Multiplex” (2024).
“And” between values parts separate entries of the source, which are not always exact repeats. Identical values can stand only once.

What was measured:
[1] = system: HEK-293T; test: Multiplex assay against HEK293T; type: toxicity, cell-based; conditions: human
Method in brief: (§1)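 On a CQ1 microscope at 37°C and 5% CO2, live cells were imaged after compound addition. They had been stained at seeding with Hoechst33342, BioTracker Green Microtubule Cytoskeleton Dye, MitoTracker Red and Annexin V Alexa Fluor 680. CellPathfinder machine-learning gating assigned cells to Hoechst high-intensity objects or normal cells, normal cells to healthy, pyknosed or fragmented nuclei, and pyknosed cells to mitotic or apoptotic. Tubulin, mitochondrial-mass and membrane-permeability phenotypes are per cents of healthy-nucleus cells.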

[2] = system: Fibroblast; test: Multiplex assay against human fibroblast; type: toxicity, cell-based; method in brief: as §1
[3] = 24 h, 1 µM, compound concentration 1 uM
[4] = 24 h, 10 µM, compound concentration 10 uM
[5] = 48 h, 1 µM, compound concentration 1 uM
[6] = 48 h, 10 µM, compound concentration 10 uM
[7] = 12 h, 1 µM, compound concentration 1 uM
[8] = 12 h, 10 µM, compound concentration 10 uM

CN(C)C(=O)Cn1cc(-c2ccc(-c3nnc4ccccn34)cc2)cn1 was tested, and the “Total Cell Count” value [1, 3] was 595 and 447, the “Population Apoptotic (%)” value [1, 4] was 35% and 61% and the “Population Fragmented Nuclei (%)” value [1, 4] was 7% and 13%. For the same compound, the “Population Healthy Nuclei (%)” value [1, 4] was 78% and 79%, the “Population Hoechst High Intensity Objects (%)” value [1, 4] was 4% and 7% and the “Population Membrane Permeable-Phenotype (%)” value [1, 4] was 0%. The “Population Mitochondria Different-Phenotype (%)” value [1, 4] was 44% and 39%, the “Population Mitotic Cells (%)” value [1, 4] was 64% and 38% and the “Population Normal (%)” value [1, 4] was 95% and 92%. For the same compound, the “Population Pyknosed Nuclei (%)” value [1, 4] was 13% and 7%, the “Population Tubulin-Different-Phenotype (%)” value [1, 4] was 27% and 11% and the “Total Cell Count” value [1, 4] was 506 and 425. The “Population Apoptotic (%)” value [1, 5] was 18% and 32%, the “Population Fragmented Nuclei (%)” value [1, 5] was 11% and the “Population Healthy Nuclei (%)” value [1, 5] was 81% and 80%. The “Population Hoechst High Intensity Objects (%)” value [1, 5] was 3% and 4%, the “Population Membrane Permeable-Phenotype (%)” value [1, 5] was 0% and the “Population Mitochondria Different-Phenotype (%)” value [1, 5] was 20% and 22%. For the same compound, the “Population Mitotic Cells (%)” value [1, 5] was 81% and 67%, the “Population Normal (%)” value [1, 5] was 96% and 95% and the “Population Pyknosed Nuclei (%)” value [1, 5] was 6% and 7%. The “Population Tubulin-Different-Phenotype (%)” value [1, 5] was 13% and 12%, the “Total Cell Count” value [1, 5] was 946 and 572 and the “Population Apoptotic (%)” value [1, 6] was 30% and 37%. For the same compound, the “Population Fragmented Nuclei (%)” value [1, 6] was 18% and 14%, the “Population Healthy Nuclei (%)” value [1, 6] was 74% and 79% and the “Population Hoechst High Intensity Objects (%)” value [1, 6] was 5% and 2%. For the same compound, the “Population Membrane Permeable-Phenotype (%)” value [1, 6] was 0%, the “Population Mitochondria Different-Phenotype (%)” value [1, 6] was 24% and 27% and the “Population Mitotic Cells (%)” value [1, 6] was 69% and 62%. For the same compound, the “Population Normal (%)” value [1, 6] was 94% and 97%, the “Population Pyknosed Nuclei (%)” value [1, 6] was 6% and 5% and the “Population Tubulin-Different-Phenotype (%)” value [1, 6] was 14% and 12%. The “Total Cell Count” value [1, 6] was 753 and 616, the “Population Apoptotic (%)” value [2, 7] was 57% and 55% and the “Population Fragmented Nuclei (%)” value [2, 7] was 18% and 20%. The “Population Healthy Nuclei (%)” value [2, 7] was 60% and 58%, the “Population Hoechst High Intensity Objects (%)” value [2, 7] was 5% and the “Population Membrane Permeable-Phenotype (%)” value [2, 7] was 1% and 7%. For the same compound, the “Population Mitochondria Different-Phenotype (%)” value [2, 7] was 3% and 7%, the “Population Mitotic Cells (%)” value [2, 7] was 42% and 44% and the “Population Normal (%)” value [2, 7] was 94%. The “Population Pyknosed Nuclei (%)” value [2, 7] was 21% and 20%, the “Population Tubulin-Different-Phenotype (%)” value [2, 7] was 22% and 42% and the “Total Cell Count” value [2, 7] was 139 and 152. The “Population Apoptotic (%)” value [2, 8] was 52% and 39%, the “Population Healthy Nuclei (%)” value [2, 8] was 63% and 38% and the “Population Hoechst High Intensity Objects (%)” value [2, 8] was 3% and 8%. For the same compound, the “Population Membrane Permeable-Phenotype (%)” value [2, 8] was 0% and 15%, the “Population Mitochondria Different-Phenotype (%)” value [2, 8] was 6% and 18% and the “Population Mitotic Cells (%)” value [2, 8] was 47% and 60%. The “Population Normal (%)” value [2, 8] was 96% and 91%, the “Population Pyknosed Nuclei (%)” value [2, 8] was 28% and 29% and the “Population Tubulin-Different-Phenotype (%)” value [2, 8] was 31% and 70%. The “Total Cell Count” value [2, 8] was 140 and 123, the “Population Apoptotic (%)” value [2, 3] was 56% and 54% and the “Population Fragmented Nuclei (%)” value [2, 3] was 23%. The “Population Healthy Nuclei (%)” value [2, 3] was 60%, the “Population Hoechst High Intensity Objects (%)” value [2, 3] was 0% and 4% and the “Population Membrane Permeable-Phenotype (%)” value [2, 3] was 2% and 4%. The “Population Mitochondria Different-Phenotype (%)” value [2, 3] was 1% and 3%, the “Population Mitotic Cells (%)” value [2, 3] was 43% and 45% and the “Population Normal (%)” value [2, 3] was 99% and 95%. The “Population Pyknosed Nuclei (%)” value [2, 3] was 16%, the “Population Tubulin-Different-Phenotype (%)” value [2, 3] was 25% and 41% and the “Total Cell Count” value [2, 3] was 144 and 142. For the same compound, the “Population Apoptotic (%)” value [2, 4] was 65% and 26%, the “Population Healthy Nuclei (%)” value [2, 4] was 65% and 40% and the “Population Hoechst High Intensity Objects (%)” value [2, 4] was 5% and 9%. The “Population Membrane Permeable-Phenotype (%)” value [2, 4] was 2% and 10%, the “Population Mitochondria Different-Phenotype (%)” value [2, 4] was 5% and 6% and the “Population Mitotic Cells (%)” value [2, 4] was 34% and 73%. For the same compound, the “Population Normal (%)” value [2, 4] was 94% and 90%, the “Population Pyknosed Nuclei (%)” value [2, 4] was 24% and 22% and the “Population Tubulin-Different-Phenotype (%)” value [2, 4] was 25% and 71%. For the same compound, the “Total Cell Count” value [2, 4] was 140 and 126, the “Population Apoptotic (%)” value [2, 5] was 58% and 42% and the “Population Fragmented Nuclei (%)” value [2, 5] was 22% and 28%. The “Population Healthy Nuclei (%)” value [2, 5] was 61% and 52%, the “Population Hoechst High Intensity Objects (%)” value [2, 5] was 1% and 5% and the “Population Membrane Permeable-Phenotype (%)” value [2, 5] was 4% and 6%. For the same compound, the “Population Mitochondria Different-Phenotype (%)” value [2, 5] was 4% and 2%, the “Population Mitotic Cells (%)” value [2, 5] was 41% and 57% and the “Population Normal (%)” value [2, 5] was 98% and 94%. For the same compound, the “Population Pyknosed Nuclei (%)” value [2, 5] was 16% and 18%, the “Population Tubulin-Different-Phenotype (%)” value [2, 5] was 29% and 46% and the “Total Cell Count” value [2, 5] was 151 and 147. For the same compound, the “Population Apoptotic (%)” value [2, 6] was 52% and 60%, the “Population Fragmented Nuclei (%)” value [2, 6] was 16% and 44% and the “Population Healthy Nuclei (%)” value [2, 6] was 66% and 47%. The “Population Hoechst High Intensity Objects (%)” value [2, 6] was 2% and 3%, the “Population Membrane Permeable-Phenotype (%)” value [2, 6] was 0% and 18% and the “Population Mitochondria Different-Phenotype (%)” value [2, 6] was 2% and 8%. For the same compound, the “Population Mitotic Cells (%)” value [2, 6] was 47% and 40%, the “Population Normal (%)” value [2, 6] was 97% and 96% and the “Population Pyknosed Nuclei (%)” value [2, 6] was 17% and 7%. The “Population Tubulin-Different-Phenotype (%)” value [2, 6] was 38% and 73% and the “Total Cell Count” value [2, 6] was 137 and 131.
